Assay results reported in ChEMBL document CHEMBL3044983, “Antifungal activity and biotransformation of diisophorone by Botrytis cinerea” (J Agric Food Chem, 2005).
Calls of active or inactive are those of the source. No cut-off for these calls is given here.

How the values were obtained:
Botrytis cinerea [1] = assay: Antifungal activity against Botryotinia fuckeliana UCA992 assessed as inhibition of radial mycelial growth up to 200 ppm for 5 days by poisoned food technique; type: functional
In short: (§1)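 Radial growth on glucose-malt-peptone-agar (pH 6.5-7.0). Test compound was added in ethanol to final 50-200 mg/L, and ethanol was equal in control and treated plates. A 1.5 cm mycelial disk from an actively growing culture was placed at the plate centre, and radial growth was followed over 8 days. Percent inhibition was taken from colony diameters relative to the negative control, as the mean of triplicates.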

Botrytis cinerea [2] = assay: Antifungal activity against Botryotinia fuckeliana UCA992 assessed as inhibition of radial mycelial growth up to 100 ppm for 5 days by poisoned food technique; type: functional, organism-based; in short: as §1
Botrytis cinerea [3] = assay: Antifungal activity against Botryotinia fuckeliana UCA992 assessed as inhibition of radial mycelial growth up to 150 ppm for 5 days by poisoned food technique; type: functional; in short: as §1
Botrytis cinerea [4] = assay: Antifungal activity against Botryotinia fuckeliana UCA992 assessed as inhibition of radial mycelial growth for 5 days by poisoned food technique; type: functional, organism-based
Botrytis cinerea [5] = assay: Antifungal activity against Botryotinia fuckeliana 2100 assessed as inhibition of radial mycelial growth for 5 days by poisoned food technique; type: functional, organism-based
Botrytis cinerea [6] = assay: Antifungal activity against Botryotinia fuckeliana UCA992 assessed as inhibition of radial mycelial growth up to 50 ppm for 5 days by poisoned food technique; type: functional
Botrytis cinerea [7] = assay: Antifungal activity against Botryotinia fuckeliana 2100 assessed as inhibition of radial mycelial growth at 50 ppm for 5 days by poisoned food technique; type: functional; conditions: Botrytis cinerea, 2100, 120 h; in short: as §1

| Compound | inhibition (Botrytis cinerea [1]) | inhibition (Botrytis cinerea [2]) | inhibition (INH) (Botrytis cinerea [1]) | inhibition (INH) (Botrytis cinerea [3]) | IC50 (Botrytis cinerea [4]) | IC50 (Botrytis cinerea [5]) | inhibition (INH) (Botrytis cinerea [6]) | inhibition at 50 ppm (Botrytis cinerea [7]) |
| --- | --- | --- | --- | --- | --- | --- | --- | --- |
| CC1(C)C[C@@]2(C)CC3=C(C(=O)CC(C)(C)[C@@H]3O)[C@@](O)(C1)C2 | inactive | inactive |  |  |  |  |  |  |
| CC1(C)CC(=O)C2=C(C1)C[C@]1(C)CC(C)(C)C[C@@]2(O)C1 [DIISOPHORONE] |  | inactive | 92% | 76% | 89 ppm | 70 ppm | 6% | 69% |
| CC1(C)C[C@@]2(O)C[C@@](C)(C1)[C@H](O)C1=C2C(=O)C[C@@](C)(CO)C1 | inactive | inactive |  |  |  |  |  |  |
| CC1(C)C[C@@]2(C)CC3=C(C(=O)CC(C)(C)[C@H]3O)[C@@](O)(C1)C2 | inactive | inactive |  |  |  |  |  |  |
| CC1(C)CC(=O)C2=C(C1)[C@@H](O)[C@]1(C)CC(C)(C)C[C@@]2(O)C1 | inactive | inactive |  |  |  |  |  |  |
